Compound activity from PubChem.
Hits are enriched below; roughly 3.1% of the tested compounds scored in any of these assays.
hERG protect – shields human hERG channel from block by proarrhythmic agents; Q12809; 0.51% of 310,000 active; activation (rescue from dofetilide block), less the hit threshold, % at 10 µM; CHO-hERG, FluxOR thallium flux, dofetilide IC70 present;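 active = activation above the mean of controls blocked by dofetilide plus 5 SD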;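 also: thallium influx through hERG after potassium depolarization seen as dye fluorescence rise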
KCNK3 inh – human KCNK3 channel inhibition, primary screen | B-score at 10 µM | 0.84% of 340,000 active | AID 602410 | CHO-KCNK3 thallium flux, FluxOR fluorescence; hits give low values | O14649;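 active = B-score under library mean minus 4 SD, starting fluorescence ratio at most library mean plus 5 SD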;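 also: more negative B-score means stronger inhibition of thallium flux through KCNK3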
KCNQ1 pot – human KCNQ1 channel potentiation or activation. P51787. CHO-K1 KCNQ1, thallium flux FluxOR fluorescence; hits give high values. B-score at 10 µM. 0.35% of 310,000 active;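 active = fluorescence ratio B-score, a plate-corrected score, at least three library SD, with initial intensity B-score within 5 SD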
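assay system = KCNQ1-transfected CHO-K1 cells | medium = assay buffer with matched DMSO | probe or stimulus = depolarizing K+/Tl+ stimulus, K2SO4 and Tl2SO4 each 12.5 mM in 5x stock | dosing = single dose | incubation = dye 90 min, compound 20 min, room temperature | detection = kinetic FluxOR fluorescence, 10 s baseline plus 110 s post-stimulus | evaluation = ratio B score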
KCNQ1 block – human KCNQ1 channel inhibition; P51787; CHO-K1 KCNQ1, FluxOR thallium flux fluorescence; hits give high values; B-score at 10 µM; 1.3% of 310,000 active; AID 2642;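 active = compounds whose thallium flux B-score, printed positive for inhibition, exceeds three library SD while starting fluorescence stays within three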;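 also: channel opened by potassium depolarization with thallium stimulus after 20 min compound exposure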
KCNK9 inh – inhibitors of human KCNK9 two-pore domain potassium channel. Q9NPC2. HEK293 KCNK9, FluxOR thallium flux fluorescence; hits give low values. B-score at 10 µM. 1.2% of 310,000 active;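 active = ratio B-score over 3 SD below the library mean, with starting fluorescence within 5 SD of its mean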;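 also: negative B-score means less thallium flux so channel inhibition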
Target sequence (Q9NPC2 whole entry, looked up, the tested form may be a part): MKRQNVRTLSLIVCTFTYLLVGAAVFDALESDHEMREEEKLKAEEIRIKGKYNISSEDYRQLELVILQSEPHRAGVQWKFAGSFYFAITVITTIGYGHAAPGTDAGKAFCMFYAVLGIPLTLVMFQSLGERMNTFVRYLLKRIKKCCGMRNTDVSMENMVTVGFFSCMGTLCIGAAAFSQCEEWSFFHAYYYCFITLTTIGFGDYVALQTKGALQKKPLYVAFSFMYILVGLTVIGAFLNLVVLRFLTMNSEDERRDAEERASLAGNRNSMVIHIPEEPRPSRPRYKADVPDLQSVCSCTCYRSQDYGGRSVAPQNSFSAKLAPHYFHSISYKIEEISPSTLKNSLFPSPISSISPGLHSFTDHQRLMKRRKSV
Starred values were filed as active, the others as inactive; i = inactive; . = no result given.

SMILES | hERG protect | KCNK3 inh | KCNQ1 pot | KCNQ1 block | KCNK9 inh
CN(c1ccc(OCC(=O)OCC(=O)Nc2ccc(F)cc2)cc1)S(=O)(=O)c1ccc(Cl)cc1 | -3 | i | i | i | i
O=C1N(Cc2ccccc2)c2ccc(Cl)cc2C12OCCO2 | -7 | i | i | i | i
COc1ccc(/C=N/NC(=O)CCn2nc(C)cc2C)cc1 | -10 | i | i | i | i
CC1C(=O)C(C)C(c2ccc(Br)cc2)NC1c1ccc(Br)cc1 (configuration not stated) | -9 | i | i | 6* | i
Cc1cc([N+](=O)[O-])ccc1-c1ccc(C2Nc3ccccc3C(=O)N2O)o1 (configuration not stated) | 2 | i | 13* | i | i
Cc1ccc(C(=O)Nc2cccc(-c3cn4ccccc4n3)c2)cc1 | -1 | i | i | i | i
CN(C(=O)COc1ncnc2sccc12)c1ccccc1 | -4 | i | i | i | i
COc1cccc(-c2nc3ccccc3c(=O)o2)c1 | -14 | i | i | i | i
COCCOC(=O)/C(=C/c1ccc(OC(=O)c2ccccc2)cc1)C(C)=O | -20 | i | 13* | i | i
Cn1c(SCc2nc(-c3ccc(Cl)cc3)no2)nnc1-c1ccccc1 | -10 | i | i | i | i
Cc1cnc(C(=O)OCC(=O)N2CCC(C)CC2)cn1 | . | i | . | . | .
C/C(=N\NC(=O)CSCc1ccccc1Cl)c1cc(O)ccc1O | 4.7* | i | i | i | i
CC(Oc1ccc(Cl)cc1Cl)C(=O)Nc1ccc2oc(-c3ccncc3)nc2c1 (configuration not stated) | -15 | -10* | i | i | i
CCN(c1ccccc1)S(=O)(=O)c1ccc(Oc2ccccc2)c(N)c1 | . | i | . | . | .
O=C(NC(=S)Nc1nc(-c2ccc([N+](=O)[O-])cc2)cs1)c1ccco1 | 15* | i | 21* | i | i
O=C(NNC(=S)Nc1ccc(Cl)cc1)c1ccccc1OC(F)F | -11 | i | i | 8* | i
CCOc1cc(C)c(C(C)C)cc1S(=O)(=O)N1CC(C)OC(C)C1 (configuration not stated) | -8 | i | i | i | i
CC1=C(C(=O)Nc2ccccc2)C(c2ccco2)C(C#N)=C(SCC(=O)OC(C)C)N1 (configuration not stated) | -25 | -9.8* | i | i | i
Cc1ccc(C2=NN(C(=O)CCCC(=O)O)C(c3ccc4c(c3)OCO4)C2)cc1 (configuration not stated) | 5.5* | i | i | i | i
Cc1ccc(-n2cccc2C(=S)N=P(N(C)C)(N(C)C)N(C)C)cc1 | -11 | i | i | i | -7.6*
NS(=O)(=O)c1ccc(NC(=O)COC(=O)c2ccc([N+](=O)[O-])s2)cc1 | -7 | i | i | i | i
CC(C)Oc1cccc(C(=O)NC(=S)Nc2cccc(C(F)(F)F)c2)c1 | -7 | i | i | i | i
S=c1[nH]cnc2scc(-c3ccccc3)c12 | 60* | i | 18* | i | i
COc1cccc(CN2c3ccc(Br)cc3C(=O)CS2(=O)=O)c1 | . | i | . | . | .
CCc1ccc(-n2cc(-c3ccc(F)cc3)[n+]3c2SCCC3)cc1 | -18 | i | i | 6* | i
SMILES | hERG protect | KCNK3 inh | KCNQ1 pot | KCNQ1 block | KCNK9 inh
CCCCC/C=N\NC(=O)Cc1ccc([N+](=O)[O-])cc1 | -3 | i | 7* | i | i
COc1ccc(CNC(=O)C[C@H]2C(=O)N(Cc3ccccc3)C[C@@H]2Cc2ccccc2)cc1 | -3 | i | i | i | i
CSc1nc2cc(C)nn2c(-c2ccccc2Cl)c1C#N | -2 | i | i | i | i
O=C(c1ccccc1)c1coc2ccc(O)c(CN3CCOCC3)c12 | -6 | i | i | i | i
CC(C)Oc1ccc(S(=O)(=O)N2CCOCC2)cc1NC(=O)c1cccc(S(=O)(=O)N2CCCC2)c1 | . | i | . | . | .
Cc1cc(Br)ccc1OCC(=O)NNC(=O)Cc1ccccc1 | -7 | i | i | i | i
COc1ccc2nc(N=Nc3c(O)ccc4ccccc34)sc2c1 | 17* | . | 15* | i | i
Cc1c(NC(=O)C(C)N2C(=O)NC3(CCC(C)CC3)C2=O)c(=O)n(-c2ccccc2)n1C (configuration not stated) | -10 | i | i | i | i
COc1ccc(OC)c(C2=C/C(=C/c3ccccn3)C(=O)O2)c1 | -15 | i | i | i | -7.6*
CCc1nnc(NC(=O)c2cccc(C(=O)Nc3nnc(CC)s3)n2)s1 | 4.9* | i | i | i | i
CCC(C)NC(=O)COC(=O)c1oc2ccccc2c1CSc1ccc(Cl)cc1 (configuration not stated) | -15 | i | i | i | i
Cc1[nH]n(-c2ccccc2)c(=O)c1N=Nc1nccs1 | 114* | i | 78* | i | i
Cc1c(N(C(=O)CNC(=O)c2ccccc2)C2(C(=O)NC3CCCCC3)CCCCC2)c(=O)n(-c2ccccc2)n1C | 3 | i | i | i | i
COc1cccc(C(=O)NNC(=O)C(=O)Nc2ccc(OC)cc2OC)c1 | 12* | i | 19* | i | i
O=C(COc1ccc2cc(-c3ccccc3)c(=O)oc2c1)NCC1CCC(C(=O)O)CC1 (configuration not stated) | -9 | i | i | i | i
O=C(Nn1c(O)c(C=C2N=c3ccccc3=N2)sc1=S)c1cccc(Cl)c1 | 12* | i | i | i | i
O=C(NCc1nc2ncc(Br)cc2[nH]1)c1ccccc1 | 6.2* | i | i | i | i
OC1(c2ccc(F)cc2)CSC(=Nc2cccnc2)N1Cc1ccco1 (configuration not stated) | -22 | i | i | i | i
COc1ccc(-c2cn(-c3ccc(OC)cc3)c3[n+]2-c2ccccc2CC3)cc1 | -18 | i | i | 6* | i
COc1ccc(NC(=O)C(=O)NNC(=O)COc2ccc(Cl)cc2)c(OC)c1 | 16* | i | 69* | i | i
CCCN(Cc1ccccc1)C(=S)NC(=O)c1ccccc1[N+](=O)[O-] | 29* | i | i | i | i
CCOC(=O)C1=NN(c2ccc(F)cc2)C2=NC(C)=C(C(=O)OC)C(c3cccs3)N12 (configuration not stated) | -19 | i | i | i | -6.9*
Cc1ccc(NC(=S)NC(=O)c2sc3ccccc3c2Cl)c(C(=O)O)c1 | 8.6* | . | 9* | i | i
Cc1c(O)c2c3c(cccc3c1O)C(=O)N(c1ccccc1)C2=O | -18 | i | i | i | i
O=S(=O)(c1ccc(Br)cc1)n1c(Cc2ccccc2)nc2ccccc21 | -14 | i | i | i | i
